Like-named read-outs stand apart in the source and are kept apart here.
Legend:
[1] = cited from earlier work
Aβ(1–42) aggregates = Aβ(1–42) aggregates (Homo sapiens, UniProt P05067); format: binding; conditions: for ka, pseudo-first-order rate constant: DPV current decay fit, 100 mM phosphate buffer/50 mM KClO4 pH 7.4, 37 °C, average of three replicates; for t1/2, half-life: from pseudo-first-order ka
Outline: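 HFIP-pretreated, lyophilised Aβ(1–42) and the ferrocene-tagged peptide (20 μM) were dissolved in 100 mM phosphate/50 mM KClO₄, pH 7.4, at several peptide:Aβ ratios and held at 37 °C. DPV was recorded over 0–24 h (pulse amplitude 50 mV, width 50 ms, period 200 ms, sample width 17 ms). Points were averages of three replicates, and current–time curves were fitted to a pseudo-first-order rate law.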

[2] = Self-aggregation of the peptide incubated alone; format: physicochemical
Outline: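 The tagged peptide (20 μM) without Aβ was incubated at 37 °C. DPV was run in 100 mM phosphate/50 mM KClO₄, pH 7.4. For AFM, aliquots of the incubated solution were cast on mica pretreated with 10 mM NiCl₂ for 15 min, rinsed with water and dried under nitrogen. They were imaged in tapping mode over 5 μm × 5 μm fields at the stated incubation times.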

Sequence of Aβ(1–42) aggregates (P05067 672-713 limits assumed): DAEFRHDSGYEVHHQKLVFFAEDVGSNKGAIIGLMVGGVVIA

Row | Substance | self-aggregation [1] | ka, pseudo-first-order rate constant (Aβ(1–42) aggregates; [Fc-KLVFFK6]:[Aβ(1–42)] 1:0.25, 20 μM Fc-KLVFFK6) | t1/2, half-life (Aβ(1–42) aggregates; [Fc-KLVFFK6]:[Aβ(1–42)] 1:0.25) | ka, pseudo-first-order rate constant (Aβ(1–42) aggregates; [Fc-KLVFFK6]:[Aβ(1–42)] 1:0.5, 20 μM Fc-KLVFFK6) | t1/2, half-life (Aβ(1–42) aggregates; [Fc-KLVFFK6]:[Aβ(1–42)] 1:0.5) | ka, pseudo-first-order rate constant (Aβ(1–42) aggregates; [Fc-KLVFFK6]:[Aβ(1–42)] 1:1, 20 μM Fc-KLVFFK6) | t1/2, half-life (Aβ(1–42) aggregates; [Fc-KLVFFK6]:[Aβ(1–42)] 1:1) | ka, pseudo-first-order rate constant (Aβ(1–42) aggregates; [Fc-KLVFFK6]:[Aβ(1–42)] 1:2, 20 μM Fc-KLVFFK6) | t1/2, half-life (Aβ(1–42) aggregates; [Fc-KLVFFK6]:[Aβ(1–42)] 1:2) | ka, pseudo-first-order rate constant (Aβ(1–42) aggregates; [Fc-KLVFFK6]:[Aβ(1–42)] 1:4, 20 μM Fc-KLVFFK6) | incubation time at which the DPV current reaches a plateau (Aβ(1–42) aggregates; all stoichiometric ratios, 20 μM Fc-KLVFFK6, 37 °C) | half-life of the conjugate formed between Fc-KLVFFK6 and the Aβ(1–42) aggregates (Aβ(1–42) aggregates; over all stoichiometric ratios of Table 1) | self-aggregation, AFM of the peptide alone ([2]; 20 μM Fc-KLVFFK6 incubated alone, AFM (Figure 4 row D)) | self-aggregation, DPV current of the peptide alone ([2]; 20 μM Fc-KLVFFK6 without Aβ(1–42), 100 mM phosphate buffer/50 mM KClO4 pH 7.4, 37 °C, 24 h, steady DPV current)
1 | KLVFF | known to self-aggregate | – | – | – | – | – | – | – | – | – | – | – | – | –
2 | Fc-KLVFFK6 | – | (1.49 ± 0.15) × 10^−4 s^−1 | 1.2919 h | (1.43 ± 0.08) × 10 ^−4 s^−1 | 1.3462 h | (1.26 ± 0.07) × 10 ^−4 s^−1 | 1.5278 h | (1.71 ± 0.05) × 10^−4 s^−1 | 1.1257 h | (1.89 ± 0.05) × 10^−4 s^−1 | about 6 h | 1.2632 ± 0.1961 h | does not self-aggregate when incubated alone | does not undergo self-aggregation
